TRPC6 inh = inhibitors of mouse TRPC6 channel; Q61143; hit rate 1.1% among 310,000; B-score at 10 µM; AID 2553; HEK293-TRPC6, membrane potential dye, ACh-evoked depolarization; hits give low values;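 active = B-score under library mean minus 3 SD, initial fluorescence not abnormally high, positive integrated signal ratio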;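 also: B-score derived from integrated fluorescence ratio over the kinetic read; more negative B-score means stronger inhibition of depolarization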
Target sequence (Q61143 whole entry, looked up): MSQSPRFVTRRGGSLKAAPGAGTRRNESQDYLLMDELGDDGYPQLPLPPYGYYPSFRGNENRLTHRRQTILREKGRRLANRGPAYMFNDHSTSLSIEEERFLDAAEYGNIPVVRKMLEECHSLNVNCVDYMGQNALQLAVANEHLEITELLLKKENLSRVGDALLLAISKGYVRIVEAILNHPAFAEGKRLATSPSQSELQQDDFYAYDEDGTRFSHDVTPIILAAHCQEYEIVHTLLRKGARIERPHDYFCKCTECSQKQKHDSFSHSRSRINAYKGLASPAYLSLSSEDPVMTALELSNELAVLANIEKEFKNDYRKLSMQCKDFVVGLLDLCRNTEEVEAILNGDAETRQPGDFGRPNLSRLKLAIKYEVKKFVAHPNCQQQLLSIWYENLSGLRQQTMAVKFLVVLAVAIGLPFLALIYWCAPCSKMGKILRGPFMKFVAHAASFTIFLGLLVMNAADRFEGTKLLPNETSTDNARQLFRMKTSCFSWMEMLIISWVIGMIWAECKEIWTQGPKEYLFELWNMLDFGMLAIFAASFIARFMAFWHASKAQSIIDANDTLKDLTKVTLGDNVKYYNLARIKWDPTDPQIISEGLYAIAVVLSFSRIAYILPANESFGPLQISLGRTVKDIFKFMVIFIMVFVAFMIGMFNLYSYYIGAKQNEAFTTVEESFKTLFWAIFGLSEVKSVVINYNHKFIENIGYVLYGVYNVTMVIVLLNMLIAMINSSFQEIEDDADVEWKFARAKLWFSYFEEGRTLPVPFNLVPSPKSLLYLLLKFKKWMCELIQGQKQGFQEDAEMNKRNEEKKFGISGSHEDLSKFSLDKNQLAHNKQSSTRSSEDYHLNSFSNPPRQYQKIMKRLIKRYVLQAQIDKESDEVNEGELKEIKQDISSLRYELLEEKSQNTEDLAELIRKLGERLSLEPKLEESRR
TRPC6 act = mouse TRPC6 channel activation. HEK293-TRPC6 membrane potential dye fluorescence; hits give high values. B-score at 10 µM. hit rate 0.13% among 310,000. AID 2550;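 active = B-score of the integrated fluorescence ratio above library mean plus 3 SD, and starting fluorescence ratio within library mean plus 5 SD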;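 also: higher score means more depolarization so channel activation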
TRPC4 agonist = activators of mouse TRPC4 channel; B-score at 10 µM; AID 2237; hit rate 0.49% among 310,000; HEK293 TRPC4beta/mu-opioid, Fluo4 calcium fluorescence; hits give high values;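 active = B-score above 5 SD of library B-scores, and initial fluorescence ratio not above library mean plus 5 SD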;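 also: positive B-score marks a calcium rise read as TRPC4 activation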
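System: HEK293 cells stably co-expressing mouse TRPC4beta and mu-opioid receptor; Schedule: Fluo4 dye loading 45 min at room temperature, 110 s recording; Detection: Fluo4 fluorescence, kinetic; Evaluation: B-scored integrated calcium fluorescence ratio; Controls: buffer (low) and maximal DAMGO (high).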
TRPC4 inh = inhibitors of mouse TRPC4 channel; HEK293 TRPC4beta/mu-opioid, DAMGO-evoked Fluo4 calcium flux; hits give low values; Q9QUQ5; AID 2247; hit rate 0.39% among 300,000; B-score at 10 µM;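 active = B-score over 3 SD under the library average, no early fluorescence shift, positive overall ratio signal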
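Assay system: TRPC4beta/mu-opioid receptor HEK293 cell line; compound dosing: single concentration per test compound; detection: Fluo4 Ca2+ flux fluorescence; evaluation: per-well B score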
TRPC4 potent = allosteric potentiators of mouse TRPC4 channel. Q9QUQ5. HEK293 TRPC4beta/mu-opioid, DAMGO EC20, Fluo-4 Ca2+ flux; hits give high values. B-score at 10 µM. hit rate 0.42% among 310,000. AID 2227;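 active = B-score of calcium response area above 5 SD of library B-scores, with initial fluorescence ratio within 5 SD of library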;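 also: B-score of integrated fluorescence ratio over time as area under calcium response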
* = called active by the depositor; i = inactive; . = not tested or not shown. Sampled rows, rich in hits. Any-hit rate of the full collection: about 2.3%.

SMILES | TRPC6 inh | TRPC6 act | TRPC4 agonist | TRPC4 inh | TRPC4 potent
COC(=O)c1c(NC(=O)COC(=O)[C@@H](NS(=O)(=O)c2ccc(C)cc2)C(C)C)sc2c1CCC2 | i | i | i | i | i
CCCN(CCC)C(=O)Cc1coc2ccc3ccccc3c12 | i | i | i | i | 10*
OC(COc1ccccc1)CN1C2=NCCCN2c2ccccc21 (stereo not given) | i | i | i | -5* | i
COC(=O)c1cc(C(=O)c2ccc(C(C)(C)C)cc2)c[nH]1 | i | i | i | i | 10*
CC(O)[C@H]1CNCCN1CCc1cc(C(F)(F)F)cc(C(F)(F)F)c1 (stereo not given in full) | i | i | i | i | i
COC(=O)c1ccc(Cn2cnc3c(sc4nc(N5CCOCC5)c5c(c43)CCCC5)c2=O)o1 | i | i | i | i | i
COc1cc(/C=C2\CCC/C(=C\c3ccc(O)c(OC)c3)C2=O)ccc1O | i | i | i | -6* | i
CCOC(=O)c1c(NC(=O)CCNCc2ccco2)sc2c1CCC2 | i | i | i | i | 11*
Cc1c(OC(C)C(=O)NCCCn2ccnc2)ccc2c3c(c(=O)oc12)CCC3 (stereo not given) | i | i | i | i | i
COc1ccc(NC(=S)N(Cc2cccnc2)Cc2cc3cc(OC)c(OC)cc3[nH]c2=O)cc1 | i | i | i | i | i
O=C(COC(=O)c1cccc([N+](=O)[O-])c1)NCc1cccs1 | i | i | i | . | i
O=C(CS(=O)(=O)c1cn(Cc2ccc(Cl)cc2)c2ccccc12)N1CCCC1 | i | i | i | i | i
CCOC(=O)C1CCCN(C(=O)Nc2c(-c3ccccc3)noc2C)C1 (stereo not given) | i | i | i | i | i
CCCCN(CC)CCNC(=O)Cn1cc2c(n1)-c1c(oc(C(=O)N3CCCC3)c1C)CC2 | i | i | 125* | i | i
N#C/C(=C\c1cccc([N+](=O)[O-])c1)C(=O)NCC1CCCO1 (stereo not given) | i | i | i | i | 12*
CC1CCCCN1C(=O)CN1C(=O)c2ccccc2S1(=O)=O (stereo not given) | i | i | i | i | i
Cc1ccc(Cn2c(=N)c(C(=O)NCC3CCCO3)cc3c(=O)n4cccc(C)c4nc32)cc1 (stereo not given) | i | i | i | i | i
O=C1/C(=C/c2ccncc2)SC(=S)N1Cc1ccccc1 | i | i | i | i | 12*
Cc1ccc(O)c(NC(=O)c2cc3nc4c(c(C(F)(F)F)n3n2)CCc2ccccc2-4)c1 | i | i | i | i | i
CCC(=O)NC(C)C(c1cccs1)N1CCN(c2ccccc2)CC1 (stereo not given) | i | i | 119* | i | i
O=C1CN(C(=O)c2ccc(Br)o2)C(c2ccccc2)c2cc(Br)ccc2N1 (stereo not given) | i | i | i | i | 13*
O=[N+]([O-])c1cccc(-c2ccc(CN3CCCCC3)o2)c1 | i | i | i | i | 13*
COc1ccccc1N(C(=O)c1snc(C(N)=O)c1N)C(C(=O)NC1CCCC1)c1ccc2ncccc2c1 (stereo not given) | i | i | i | -6* | i
COc1ccc(NC(=O)CSc2nnc(CC(=O)Nc3ccc(F)cc3)n2C)cc1 | i | i | i | i | i
O=C(O)c1ccn2c(C(=O)c3ccc(Cl)cc3)c(-c3ccccc3)cc2c1 | i | i | i | -6* | i
SMILES | TRPC6 inh | TRPC6 act | TRPC4 agonist | TRPC4 inh | TRPC4 potent
CCCS(=O)(=O)c1c(S(=O)(=O)CCC)c2cnccn2c1C(=O)c1ccc(Cl)cc1 | i | i | i | i | 12*
COc1ccc(CNCc2cccc(C)c2)cc1 | i | i | i | i | i
COc1ccc(C(=O)C2CCCN(Cc3ccc4nonc4c3)C2)c(OC)c1 (stereo not given) | i | i | i | -6* | i
COc1ccc(C(CCNCc2ccc(N(C)C)cc2)c2ccccc2)cc1 (stereo not given) | i | i | 104* | i | i
O=C(CN(C(=O)c1csnn1)c1ccc(F)c(Cl)c1)NCc1ccc2c(c1)OCO2 | i | i | i | i | i
Cc1ccc(Nc2ccc(S(=O)(=O)N3CCOCC3)cc2[N+](=O)[O-])cc1C | i | i | i | i | 18*
COc1cc(CNC2CCCCCCC2)cc(Br)c1OCC#N | i | i | i | i | i
Cn1c(SCC(=O)Nc2cccc(F)c2)nc2c([nH]c3ccccc32)c1=O | i | i | i | i | i
CN(C)C(CNC(=O)Cc1cccc(C(F)(F)F)c1)c1ccco1 (stereo not given) | i | i | 90* | i | i
NC(N)=N/N=C/c1cccc(Cl)c1Cl | i | i | i | i | i
N=c1oc2ccc(Br)cc2cc1C(=O)NCc1ccc(F)cc1 | i | i | i | i | 12*
O=C(NCCc1ccccn1)C(F)(F)C(F)(F)C(F)(F)C(F)(F)C(F)(F)C(F)(F)C(F)(F)C(F)F | i | i | 165* | i | i
CC1(c2nnc(Cc3ccccc3)o2)CC(c2c(Cl)cccc2Cl)=NO1 (stereo not given) | i | i | i | i | i
O=C(COc1coc(CN2CCN(c3ccccc3F)CC2)cc1=O)Nc1ccccc1 | i | i | i | i | 32*
Cc1cc(C)c2c(c1)c1nnc(SCCN3CCCCC3)nc1n2C | i | i | i | i | i
COC(=O)Cn1c(CN2CCc3ccccc3C2)nc2c1c(=O)n(C)c(=O)n2C | i | i | i | i | i
CCn1c(N2CCN(S(=O)(=O)c3ccc(Cl)cc3)CC2)nc2ccccc21 | i | i | i | i | i
COc1ccc(C[C@H]2CN3C(=NC[C@@H]3Cc3ccccc3)N2CCNC(=O)c2ccc(C)c(Br)c2)cc1 | i | i | 48* | i | i
Cc1ccc(C)c(CN2CCC(CNC(=O)CCc3nnc4ccc(N5CCCCC5)nn34)CC2)c1 | i | i | 126* | i | i
O=C1CCCc2ccccc2N1Cc1ccc(F)cc1 | i | i | i | i | i
CN(C)C(CNc1ncnc2sc3c(c12)CCCCC3)c1ccco1 (stereo not given) | i | i | 76* | i | i
CCN(CCO)Cc1csc2ccc(Br)cc12 | i | i | i | i | 18*
CN(CCc1ccccn1)C(=O)CC1C(=O)NCCN1Cc1cccc(F)c1 (stereo not given) | i | i | 186* | i | i
CCOc1cccc(CN2CCCC(C(=O)c3cccc(C(F)(F)F)c3)C2)c1O (stereo not given) | i | i | i | -6* | i

Screens deposited in PubChem BioAssay by Johns Hopkins Ion Channel Center.
